According to PubChem BioAssay:
Results filed as inconclusive are left out.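 How the source made its calls, unless noted: active means RAM network inhibition above 8.4% in each of two replicates, 3 SD over the compound average; inconclusive means above 8.4% inhibition in only one replicate; inactive means 8.4% inhibition or less in each replicate.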

Assays:
[1] = S. cerevisiae growth inhibition in permissive medium (OD615), pilot counter-assay for S. cerevisiae lifespan shortening project, permissive growth control (AID 705;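 active means growth inhibition above 25% in both replicates, a cutoff set 3 SD above the mean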); conditions: OD615, 24 h, at 10 µM, hits give high values
Outline: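 Test system: Saccharomyces cerevisiae strain carrying genetically modified DeaD replicative-lifespan system; buffer or medium: SC raffinose/galactose permissive medium; dosing: one dose 10 µM, DMSO 0.25% final; times: 24 h exposure, 30 °C; measured by: OD at 615 nm; read-out basis: growth inhibition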

[2] = S. cerevisiae growth inhibition in restrictive medium, OD615, pilot screen, restrictive growth control, yeast lifespan reduction project (AID 706;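 active means growth inhibition above a set limit, 3 SD over mean compound inhibition, in both replicates, cut at about 43% in these data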;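 further: modified DeaD lifespan yeast strain shifted to restrictive glucose medium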); conditions: OD615, 48 h, at 10 µM, hits give high values
Outline: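 material = engineered S. cerevisiae DeaD strain | buffer or medium = glucose-based CSMM-D restrictive medium | dosing = one concentration, 10 µM final, 0.25% DMSO | schedule = 4 h pre-growth plus 48 h compound exposure, 30 °C | detection = OD615 absorbance reading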

[3] = doxorubicin toxicity protection in MRP-1 cells – H69AR cells, CellTiter-Glo, duplicate, MRP-1 activator project, pilot screen (AID 807;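 active means viability increase at or above a cutoff of the median across tested compounds plus 3 SD, cut at about 8.5% in these data, passing the limit was not always enough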;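 further: compound pretreatment 18-22 h then 72 h combined with doxorubicin; 0% = doxorubicin alone and 100% = vehicle without doxorubicin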); conditions: H69AR viability with doxorubicin, CellTiter-Glo luminescence; at 10 µM; hits give high values
[4] = viability of HCT116 without oncogenic beta-catenin – human colon tumor cells, pilot screen (AID 823;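 active means cell viability at or below a set limit in both duplicate runs, the limit being the all-compound median minus 4 SD, cut at about 23% in these data, passing the limit was not always enough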;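 further: 0% = wells killed by 20 µM Hyamine and 100% = untreated DMSO cell wells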); conditions: HCT116 beta-catenin knockout viability, CellTiter-Glo, 60 h; at 10 µM; hits give low values
[5] = viability of PTEN-null HCT116 cells – cell-based, HCT116 clonal line, CellTiter-Glo, pilot screen (AID 824;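 active means viability at or below 27.92% in each of two runs, the all-compound median minus 4 SD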;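 further: 0% = 20 µM Hyamine control and 100% = vehicle cell control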); conditions: HCT116 PTEN-deleted viability, 60 h, at 10 µM, hits give low values
[6] = RAM pathway blockade in budding yeast – dse1pr::URA3 reporter, 5-FOA selection, pilot screen (AID 869;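 active means inhibition over a set limit, the all-compound mean plus 3 SD, in both replicate runs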;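 further: 0% = DMSO wells with no growth and 100% = 10 µM 1-NA-PP1 with full growth; RAM network block rescues cells from 5-FOA so hits raise OD615 growth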); conditions: S. cerevisiae dse1pr::URA3 5-FOA growth, OD615, 2 d; at 10 µM; hits give high values; strain carries analog-sensitive mutant Cbk1 kinase
[7] = RAM signaling pathway blockade in yeast – S. cerevisiae, Pdr1DBD-CYC8 efflux-inhibited sensitized strain, primary screen (AID 1298);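 further: 0% = DMSO untreated cells without growth and 100% = 10 µM 1-NA-PP1 full growth; higher means more yeast growth rescued from 5-FOA killing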; conditions: S. cerevisiae cbk1-as DSE1-URA3 strain, 5-FOA growth OD615, 2 d; at 50 µM; hits give high values

COc1ccc(N2C(=O)C3CCCN3C2c2ccccc2)cc1 (stereo not drawn)
inactive: growth inhibition [1] 4.01% | growth inhibition [2] -9.51% | viability increase [3] -0.65% | viability [4] 102% | viability [5] 101% | inhibition [6] 1.87% | RAM network inhibition [7] -0.32%

CCn1nnnc1-c1ccc(OC)c(S(=O)(=O)NCCc2ccccc2)c1
inactive: growth inhibition [1] 2.78% | growth inhibition [2] 2.87% | viability increase [3] 0.85% | viability [4] 93.5% | viability [5] 97.3% | inhibition [6] 0.03% | RAM network inhibition [7] 1.98%

CCOC(=O)C1CCCN(Cc2nc(N)nc(Nc3ccccc3OC)n2)C1 (stereo not drawn)
inactive: growth inhibition [1] -0.44% | growth inhibition [2] -2.06% | viability increase [3] -3.66% | viability [4] 88.8% | viability [5] 83.4% | inhibition [6] 0.15% | RAM network inhibition [7] 0.43%

CCOc1ccccc1Nc1cc(C)nc2nc(C)nn12
inactive: growth inhibition [1] -11.9% | growth inhibition [2] -9.62% | viability increase [3] -2.37% | viability [4] 104% | viability [5] 97.2% | inhibition [6] 1.67% | RAM network inhibition [7] -1.47%

COc1cc(SC)ccc1C(=O)Nc1ccc2c(c1)OCCO2
inactive: growth inhibition [1] -7.61% | growth inhibition [2] -4.97% | viability increase [3] -0.82% | viability [4] 67.1% | viability [5] 65.8% | inhibition [6] 1.18% | RAM network inhibition [7] -0.97%

CCOC(=O)C1=C(C)Nc2nc(C)nn2C1c1cc(OC)ccc1OC (stereo not drawn)
inactive: growth inhibition [1] 3.21% | growth inhibition [2] 4.81% | viability increase [3] -1.53% | viability [4] 108% | viability [5] 100% | inhibition [6] -1.1% | RAM network inhibition [7] -0.16%

CN(C)S(=O)(=O)c1ccc(NC(=O)C2COc3ccccc3O2)cc1 (stereo not drawn)
inactive: growth inhibition [1] -9.66% | growth inhibition [2] -10.9% | viability increase [3] 0.49% | viability [4] 90.2% | viability [5] 83.8% | inhibition [6] 1.27% | RAM network inhibition [7] 2.63%

Cc1nc(CNS(=O)(=O)c2ccc3c(c2)CCCC3)cs1
inactive: growth inhibition [1] -5.81% | growth inhibition [2] -2.64% | viability increase [3] -1.72% | viability [4] 96.7% | viability [5] 73.8% | inhibition [6] 1.51% | RAM network inhibition [7] 0.22%

COc1ccc(-c2cn3c(C)c(C(=O)N4CCCc5ccccc54)sc3n2)cc1
inactive: growth inhibition [1] 0.505% | growth inhibition [2] 24.2% | viability increase [3] -3.31% | viability [4] 64.9% | viability [5] 65.6% | inhibition [6] 0.565% | RAM network inhibition [7] 3.08%

Cc1sc2ncn(CC(=O)NCc3ccccn3)c(=O)c2c1S(=O)(=O)N1CCOCC1
inactive: growth inhibition [1] -11.7% | growth inhibition [2] -5.54% | viability increase [3] 1.3% | viability [4] 101% | viability [5] 99.5% | inhibition [6] 0.485% | RAM network inhibition [7] 3.01%

CCCCCn1c(CNC(=O)CCC)nc2ccccc21
inactive: growth inhibition [1] -7.29% | growth inhibition [2] -2.36% | viability increase [3] -2.97% | viability [4] 101% | viability [5] 96.4% | inhibition [6] 2.5% | RAM network inhibition [7] 0.64%

Cc1cc(NC(=O)c2cc(CC(C)C)on2)no1
inactive: growth inhibition [1] -5.71% | growth inhibition [2] -12.5% | viability increase [3] -1.75% | viability [4] 106% | viability [5] 94.5% | inhibition [6] 0.67% | RAM network inhibition [7] 6.04%

CC(=O)Nc1ccc(S(=O)(=O)N2CCN(c3ccc(C)c(Cl)c3)CC2)cc1
inactive: growth inhibition [1] -14.6% | growth inhibition [2] 6.34% | viability increase [3] 0.47% | viability [4] 98.3% | viability [5] 85.4% | inhibition [6] 1.71% | RAM network inhibition [7] 1.14%

O=C(c1cc(-c2cccc(O)c2)on1)N1CCCCC1
inactive: growth inhibition [1] 0.145% | growth inhibition [2] 10.4% | viability increase [3] 0.08% | viability [4] 101% | viability [5] 103% | inhibition [6] -0.46% | RAM network inhibition [7] 4.74%

COc1ccc(C(=O)N2CCN(c3ccc(C)cc3)CC2)cc1OC
inactive: growth inhibition [1] -10.4% | growth inhibition [2] -14.2% | viability increase [3] -1.27% | viability [4] 103% | viability [5] 90.2% | inhibition [6] 0.81% | RAM network inhibition [7] 3.75%

Cc1ccc(-c2nc3cnccn3c2Nc2ccccc2)o1
inactive: growth inhibition [1] 0.205% | growth inhibition [2] 14.9% | viability increase [3] -0.77% | viability [4] 91.2% | viability [5] 84.3% | inhibition [6] 0.995% | RAM network inhibition [7] 1.9%

CCC(CO)N=CC1=C(O)CC(C)(C)CC1=O (stereo not drawn)
inactive: growth inhibition [1] 3.97% | growth inhibition [2] -5.8% | viability increase [3] -0.8% | viability [4] 102% | viability [5] 98.8% | inhibition [6] -0.06% | RAM network inhibition [7] 0.21%

CC1Cc2nc(SCC(=O)NCc3ccco3)n(Cc3ccccc3)c(=O)c2S1 (stereo not drawn)
inactive: growth inhibition [1] -6.15% | growth inhibition [2] -15.7% | viability increase [3] -6.41% | viability [4] 91.1% | viability [5] 87.3% | inhibition [6] 3.45% | RAM network inhibition [7] 3.84%

CCCn1cnc2cc(NCc3ccccn3)ccc21
inactive: growth inhibition [1] -5.07% | growth inhibition [2] 8.03% | viability increase [3] -2.58% | viability [4] 98.5% | viability [5] 100% | inhibition [6] 2.06% | RAM network inhibition [7] -2.3%

Cc1cc(C(=O)Nc2nnc(C3CCCCC3)s2)cs1
inactive: growth inhibition [1] -9.12% | growth inhibition [2] 1.04% | viability increase [3] 1.38% | viability [4] 94.7% | viability [5] 101% | inhibition [6] 4.87% | RAM network inhibition [7] 9.03%

CC(=O)COC(=O)c1cccc(N2C(=O)C3C4C=CC(C4)C3C2=O)c1 (stereo not drawn)
inactive: growth inhibition [1] -0.62% | growth inhibition [2] 8.06% | viability increase [3] -1.07% | viability [4] 105% | viability [5] 93.5% | inhibition [6] 1.27% | RAM network inhibition [7] 0.67%

Nc1nonc1/C(=N/O)N1CCN(CCO)CC1
inactive: growth inhibition [1] 1.46% | growth inhibition [2] -1.22% | viability increase [3] 0% | viability [4] 104% | viability [5] 100% | inhibition [6] 1.46% | RAM network inhibition [7] 0.95%

COc1ccc(C)c2sc(=NC(=O)c3ccc(C#N)cc3)n(C)c12
inactive: growth inhibition [1] -5.79% | growth inhibition [2] -17.2% | viability increase [3] -3.95% | viability [4] 85.3% | viability [5] 81.6% | inhibition [6] 0.96% | RAM network inhibition [7] 1.83%

Cc1cc(C)n2nc(C(=O)Oc3ccc4c(c3)OCO4)nc2n1
inactive: growth inhibition [1] -3.75% | growth inhibition [2] -24% | viability increase [3] -1.75% | viability [4] 99% | viability [5] 104% | inhibition [6] 1.7% | RAM network inhibition [7] 3.06%
